According to ChEMBL document CHEMBL3351871, “Potent, long-acting cyclopentane-1,3-Dione thromboxane (A2)-receptor antagonists” (ACS Med Chem Lett, 2014):
pIC50: −log10 of the molar value. The source made the active and inactive calls. The rule behind the calls is not given here.

Experiments:
Thromboxane A2 receptor = molecular target: T1, Thromboxane A2 receptor (Homo sapiens, UniProt P21731); assay: Antagonist activity against human thromboxane A2 receptor alpha expressed in QBI-HEK293A cells assessed as reduction in I-BOP-induced inositol monophosphate production incubated for 15 to 60 mins before I-BOP addition by HTRF assay; assay type: functional, cell-based, HEK293-A
T1 sequence (P21731 whole entry): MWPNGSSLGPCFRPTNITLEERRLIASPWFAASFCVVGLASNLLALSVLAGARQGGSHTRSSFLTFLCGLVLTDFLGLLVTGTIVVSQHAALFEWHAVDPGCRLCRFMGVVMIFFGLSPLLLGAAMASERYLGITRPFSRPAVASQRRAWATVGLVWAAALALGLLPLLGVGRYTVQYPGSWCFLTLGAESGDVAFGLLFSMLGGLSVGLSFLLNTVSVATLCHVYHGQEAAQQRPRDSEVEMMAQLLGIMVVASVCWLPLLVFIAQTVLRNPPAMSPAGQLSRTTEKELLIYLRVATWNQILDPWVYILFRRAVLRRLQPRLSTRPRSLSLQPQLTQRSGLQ
How it was run: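 Stably transfected HEK-293 cells expressing human TP receptor α preincubated 15 min with a range of antagonist concentrations, then stimulated with agonist I-BOP at 0.2 nM. IP1 (metabolite of IP3) quantified after a further 1 h as the activation read-out. IC50 from concentration–response curves; mean and SD of one or more assays run in triplicate.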

[1] = molecular target: T2, Thromboxane A2 receptor (Homo sapiens) (UniProt P21731); assay: (§1) Irreversible antagonist activity against human thromboxane A2 receptor alpha expressed in QBI-HEK293A cells assessed as reduction in I-BOP-induced inositol monophosphate production at 1 uM incubated for 15 to 60 mins before I-BOP addition and measured after 6 consecutive drug washout by HTRF assay; assay type: functional, cell-based; conditions: HEK293-A
T2 sequence (whole entry): T1 sequence (P21731 whole entry)
How it was run: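 Washout variant: hTP cells preincubated 15 min with compound (1 μM; 10 μM for some), then 6 consecutive wash cycles of ~50-fold dilution each before 0.8 nM I-BOP. Relative IP1 determined. Controls received I-BOP alone or no treatment; ANOVA with Dunnett's test against the +I-BOP condition.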

[2] = molecular target: T2, Thromboxane A2 receptor (Homo sapiens); assay: Antagonist activity against human thromboxane A2 receptor alpha expressed in QBI-HEK293A cells assessed as reduction in I-BOP-induced inositol monophosphate production at 1 uM incubated for 15 to 60 mins before I-BOP addition by HTRF assay; assay type: functional, cell-based; conditions: HEK293-A
How it was run: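 hTP-expressing HEK-293 cells exposed to 1 μM antagonist for 15 or 60 min, then 0.8 nM I-BOP added without washing. Relative IP1 levels measured. Controls received I-BOP alone or no treatment.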

[3] = molecular target: T2, Thromboxane A2 receptor (Homo sapiens); assay: Reversible antagonist activity against human thromboxane A2 receptor alpha expressed in QBI-HEK293A cells assessed as reduction in I-BOP-induced inositol monophosphate production at 1 uM incubated for 15 to 60 mins before I-BOP addition and measured after 4 consecutive drug washout by HTRF assay; assay type: functional, cell-based; conditions: HEK293-A
How it was run: (§2)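 TP receptor α HEK-293 cells given 1 μM compound for 15 or 60 min, then four consecutive wash cycles, each about 50-fold dilution and separated by 15 min equilibration, before 0.8 nM I-BOP. IP1 then measured. Controls received I-BOP alone or no treatment; ANOVA with Dunnett's test against the […] at each time.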

[4] = molecular target: T2, Thromboxane A2 receptor (Homo sapiens); conditions: HEK293-A, 1 uM
[5] = molecular target: T2, Thromboxane A2 receptor (Homo sapiens); assay: Irreversible antagonist activity against human thromboxane A2 receptor alpha expressed in QBI-HEK293A cells assessed as reduction in I-BOP-induced inositol monophosphate production at 1 uM incubated for 15 to 60 mins before I-BOP addition and measured after 4 consecutive drug washout by HTRF assay; assay type: functional, cell-based; conditions: HEK293-A; how it was run: as §2
[6] = Stability in presence of 10 mM glutathione in pH 7.0 aqueous buffer after 3 hrs; assay type: physicochemical; conditions: pH 7, 3 h
How it was run: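 Equimolar glutathione and CPD derivative, each at 10 mM, incubated in aqueous buffer at pH 7 for 3 h. Consumption of the starting dione monitored.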

[7] = molecular target: T2, Thromboxane A2 receptor (Homo sapiens); assay: as §1, with “uM at 4 degC” for “uM”; assay type: functional, cell-based; conditions: HEK293-A
How it was run: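 Six-wash washout protocol (each wash ~50-fold dilution) run at 4 °C to suppress endocytosis and receptor trafficking. Human TP receptor-expressing cells, then I-BOP stimulation and IP1 read-out.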

Plasma = assay: Stability in CD1 mouse plasma at 1 uM after 1 hr at 37 degC by UPLC-ESI-MS/MS method; assay type: ADME, cell-free
How it was run: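 Free compound concentration followed during 1 h incubation in plasma.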

[8] = molecular target: T3, Prostaglandin E2 receptor EP1 subtype (Homo sapiens) (UniProt P34995); assay: Antagonist activity against human EP1 receptor expressed in QBI-HEK293A cells assessed as reduction in 17-PGE2-induced inositol monophosphate production at 1 uM incubated for 15 to 60 mins before […] addition by HTRF assay; assay type: functional, cell-based; conditions: HEK293-A
T3 sequence (whole entry): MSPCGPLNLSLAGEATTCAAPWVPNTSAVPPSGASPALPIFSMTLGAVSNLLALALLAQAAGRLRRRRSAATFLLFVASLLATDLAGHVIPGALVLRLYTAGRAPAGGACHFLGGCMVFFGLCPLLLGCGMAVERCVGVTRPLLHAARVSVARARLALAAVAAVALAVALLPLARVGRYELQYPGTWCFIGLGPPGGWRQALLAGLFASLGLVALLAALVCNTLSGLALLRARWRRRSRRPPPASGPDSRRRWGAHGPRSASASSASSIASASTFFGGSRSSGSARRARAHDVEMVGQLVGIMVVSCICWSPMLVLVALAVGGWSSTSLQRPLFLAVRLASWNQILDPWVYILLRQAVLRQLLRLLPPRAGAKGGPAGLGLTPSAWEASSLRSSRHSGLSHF

Row | pIC50 (Thromboxane A2 receptor) | inhibition [1] | inhibition [3] | SMILES | other results
1 | 7.53 | Active | – | O=C1C(Cc2ccccc2)=C(O)CC1Cc1cccc2c1CCC(NS(=O)(=O)c1ccc(Cl)cc1)C2 (centres undefined) | –
2 | 5.56 | – | – | Cc1cccc(C)c1C1=C(OCC(C)C)CC(Cc2cccc3c2CCC(NS(=O)(=O)c2ccc(Cl)cc2)C3)C1=O (centres undefined) | –
3 | 7.95 | – | Active | CC1=C(O)CC(Cc2cccc3c2CCC(NS(=O)(=O)c2ccc(Cl)cc2)C3)C1=O (centres undefined) | inhibition [2]: Active
4 | 7.97 | – | Active | O=C(O)Cc1cccc2c1CCC(NS(=O)(=O)c1ccc(Cl)cc1)C2 (centres undefined) | inhibition [2]: Active; inhibition [4]: Active
5 | 8.41 | Active | – | O=C1C(c2ccccc2)=C(O)CC1Cc1cccc2c1CCC(NS(=O)(=O)c1ccc(Cl)cc1)C2 (centres undefined) | –
6 | – | Active | – | O=C1C(c2ccccc2)=C(O)CC1Cc1cccc(CCNS(=O)(=O)c2ccc(Cl)cc2)c1 (racemic) [listing 1 of 2 here] | –
7 | 8.19 | Active | – | O=C1C(c2ccc(F)cc2)=C(O)CC1Cc1cccc2c1CCC(NS(=O)(=O)c1ccc(Cl)cc1)C2 (centres undefined) | –
8 | 10.28 | – | – | COc1ccc(C2=C(O)CC(Cc3cccc4c3CCC(NS(=O)(=O)c3ccc(Cl)cc3)C4)C2=O)cc1 (centres undefined) | inhibition [2]: Active; inhibition [5]: Active
9 | 7.23 | – | – | O=C1C(c2ccccc2)=C(O)CC1Cc1cccc(CCNS(=O)(=O)c2ccc(Cl)cc2)c1 (racemic) [listing 2 of 2 here] | –
10 | 7.79 | – | – | Cc1ccc2c(c1CCC(=O)O)CC[C@@H](NS(=O)(=O)c1ccc(Cl)cc1)C2 [TERUTROBAN] | –
11 | 6.05 | – | Active | O=C1C(C2CCCCC2)=C(O)CC1Cc1cccc(CCNS(=O)(=O)c2ccc(Cl)cc2)c1 (centres undefined) | –
12 | 6.05 | – | Active | Cc1cccc(C)c1C1=C(O)CC(Cc2cccc3c2CCCC3)C1=O (centres undefined) | –
13 | – | – | – | Cc1cccc(C)c1C1C(=O)CCC1=O | Stability [6]: Stable
14 | 10.82 | Active | – | Cc1cccc(C)c1C1=C(O)CC(Cc2cccc3c2CCC(NS(=O)(=O)c2ccc(Cl)cc2)C3)C1=O (centres undefined) | inhibition [2]: Active; inhibition [5]: Active; inhibition [7]: Active; Stability (Plasma): Stable; inhibition [8]: inactive
15 | – | – | Active | O=C(O)CCc1cccc(CCNS(=O)(=O)c2ccc(Cl)cc2)c1 | –
16 | – | Active | – | O=C1C(c2ccccc2)=C(O)CC1Cc1cccc(CCNS(=O)(=O)c2ccc(Cl)cc2)c1 (single isomer, unassigned; (+)) | –
